ChEMBL document CHEMBL4673343, “Lythrum salicaria Ellagitannins Stimulate IPEC-J2 Cells Monolayer Formation and Inhibit Enteropathogenic Escherichia coli Growth and Adhesion” (J Nat Prod, 2020)
Calls of active or inactive are those of the source. The calls are words filed in the database; no cut-off is given here.

Legend:
[1] = test system: IPEC-J2; assay: Induction of porcine IPEC-J2 cells monolayer development assessed as increase in transepithelial electrical resistance at 20 uM after 6 days by voltammetric method; assay type: functional, cell-based; conditions: Sus scrofa domesticus, time 6.0 day
In short: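 IPEC-J2 cells were seeded at 5 × 10^5/insert (0.4 μm PET) and cultured until TEER exceeded 1 kΩ cm2 (day 7). Apical medium was then replaced with 20 μM compound or PBS and renewed at day 10, with basolateral medium changed in parallel. TEER was read with an EVOM2 chopstick electrode at days 10 and 13. Mann–Whitney test versus PBS.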

[2] = test system: IPEC-J2; assay: Induction of claudin-4 protein expression in porcine IPEC-J2 cells at 20 uM after 6 days by Western blot analysis; assay type: functional, cell-based; conditions: Sus scrofa domesticus, time 6.0 day
In short: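 Inserts were treated apically with 20 μM from day 7, with medium renewed at day 10. At day 13 cells were lysed and protein equalized by BCA, then run on SDS–PAGE and transferred to nitrocellulose. Blots were probed with mouse anti-claudin 4 and an HRP secondary and detected by ECL. Band intensity was normalized to β-actin and expressed as fold over PBS control.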

## O=C(O[C@@H]1COC(=O)c2cc(O)c(O)c(O)c2-c2c(cc(O)c(O)c2O)C(=O)O[C@H]1[C@@H]1OC(=O)c2cc(O)c(O)c(O)c2-c2c(O)c(O)c(O)c3c2C(=O)O[C@H]1[C@@H]3O)c1cc(O)c(O)c(O)c1Oc1cc2c(c(O)c1O)-c1c(cc(O)c(O)c1O)C(=O)OC[C@H]1OC(=O)c3cc(O)c(O)c(O)c3-c3c(O)c(O)c(O)c4c3C(=O)O[C@H]([C@H]3OC(=O)c5c-4c(O)c(O)c(O)c5[C@@H]3O)[C@@H]1OC2=O
[1]
  Activity: Active
[2]
  Activity: Active

## O=C(O[C@@H]1COC(=O)c2cc(O)c(O)c(O)c2-c2c(cc(O)c(O)c2O)C(=O)O[C@H]1[C@@H]1OC(=O)c2cc(O)c(O)c(O)c2-c2c(O)c(O)c(O)c3c2C(=O)O[C@H]1[C@H]3O)c1cc(O)c(O)c(O)c1Oc1cc2c(c(O)c1O)-c1c(cc(O)c(O)c1O)C(=O)OC[C@H]1OC(=O)c3cc(O)c(O)c(O)c3-c3c(O)c(O)c(O)c4c3C(=O)O[C@H]([C@H]3OC(=O)c5c-4c(O)c(O)c(O)c5[C@@H]3O)[C@@H]1OC2=O
[1]
  Activity: Active
[2]
  Activity: Active

## O=C1OC[C@H]2OC(=O)c3cc(O)c(O)c(O)c3-c3c(O)c(O)c(O)c4c3C(=O)O[C@H]([C@H]3OC(=O)c5c-4c(O)c(O)c(O)c5[C@@H]3O)[C@@H]2OC(=O)c2cc(O)c(O)c(O)c2-c2c1cc(O)c(O)c2O
[1]
  Activity: Active
